Values belong to the molecule of their own block, whether it stands above or below them. Calls of active or inactive are those of the source. The calls are words filed in the database; no cut-off is given here.
What was measured:
Saccharomyces cerevisiae [1] = assay: (§1) Inhibition of Saccharomyces cerevisiae RAD51 D-loop activity using 5'-32P-labeled 90-mer ssDNA as substrate up to 100 uM preincubated for 10 mins followed by substrate addition with subsequent incubation with substrate for 5 mins measured after 20 mins in presence of supercoiled pRS306 dsDNA by agarose gel electrophoresis
Summary of the method: (§2)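 Yeast Rad51 (1 µM) with Rad52 (2 µM), or E. coli RecA (0.4 µM), preincubated with compound at 37 °C for 10 min. 32P 90-mer ssDNA added with 1 mM MgCl2 for 5 min, then supercoiled pRS306 with MgCl2 raised to 10 mM for 20 min. dsDNA step in 20 mM HEPES pH 7.5, 2 mM ATP, 10 nM ssDNA, 4.5 nM dsDNA. Read by agarose gel and phosphorimaging.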

[2] = molecular target: T1, DNA repair protein RAD51 homolog 1 (Homo sapiens, UniProt Q06609); assay: Effect on stabilization of Escherichia coli BL21(DE3) expressing human N-terminal 6-histidine/Avi-tagged RAD51-circular pRS306 virion ssDNA nucleoprotein filament at 100 uM after 40 mins in presence of NaCl by SYBR gold staining based agarose gel electrophoresis; assay type: ADME
T1 sequence (Q06609 whole entry): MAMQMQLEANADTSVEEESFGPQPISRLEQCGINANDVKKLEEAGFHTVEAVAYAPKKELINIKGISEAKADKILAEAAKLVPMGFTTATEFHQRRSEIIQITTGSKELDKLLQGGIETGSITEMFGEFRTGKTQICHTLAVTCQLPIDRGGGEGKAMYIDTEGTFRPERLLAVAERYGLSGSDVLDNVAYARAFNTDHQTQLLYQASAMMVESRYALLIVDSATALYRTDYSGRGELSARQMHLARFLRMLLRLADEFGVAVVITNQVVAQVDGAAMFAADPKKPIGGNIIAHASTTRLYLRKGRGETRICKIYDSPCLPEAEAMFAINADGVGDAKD

MCF7 = assay: Cytotoxicity against human MCF7 cells assessed as cell survival treated with ionizing radiation followed by compound addition after 7 to 11 days by crystal violet staining based colony counting method; assay type: functional
Summary of the method: (§3)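 Cells grown to subconfluence, X-irradiated at 1.5 Gy/min, trypsinized and seeded at 1000–1500 cells/well in complete medium with 0.5% DMSO plus compound at the indicated dose, kept through outgrowth. Incubated 7–11 days until colonies of ≥50 cells. Stained ≥30 min at room temperature in 6% glutaraldehyde + 0.5% crystal violet, then counted automatically. PC-3 grown in DMEM:F12 (1:1) with 10% FCS.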

[3] = molecular target: T2, DNA repair protein RAD51 homolog 1 (Homo sapiens) (UniProt Q06609); conditions: 5 to 100 uM
T2 sequence (whole entry): T1 sequence (Q06609 whole entry)

[4] = molecular target: T1, DNA repair protein RAD51 homolog 1; assay: Effect on stabilization of Escherichia coli BL21(DE3) expressing human N-terminal 6-histidine/Avi-tagged RAD51-circular pRS306 virion ssDNA nucleoprotein filament at 30 uM after 40 mins in presence of NaCl by SYBR gold staining based agarose gel electrophoresis; assay type: ADME
HEK293 [5] = assay: Induction of single strand annealing activity in human HEK293-SA-GFP cells transfected with pCBASce expressing I-Sce-I up to 40 uM at 24 hrs post transfection by 7-aminoactinomycin D staining based flow cytometry; assay type: functional, cell-based
Summary of the method: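 293-DR-GFP (HR) or 293-SA-GFP (SSA) reporter cells electroporated (325 V, 975 µF) with 37.5 µg/mL I-SceI plasmid pCBASce or empty pCAGGS control. Seeded in complete DMEM + 0.5% DMSO with compound added at transfection, grown out 24 h. Cells resuspended with 1 µg/mL 7-AAD for flow cytometry, dead/apoptotic cells gated out, GFP-positive fraction scored among live cells.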

HEK293 [6] = assay: Effect on RAD51 levels in soluble nuclear fraction of HEK293-DR-GFP cells at 20 uM after 8 hrs by Western blot analysis; assay type: ADME, cell-based; conditions: human, hek293, 8 h
Summary of the method: (§4)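 Subconfluent 293-DR-GFP cells grown with compound for the indicated time. Fractionated at 4 °C: hypotonic buffer on ice 15 min (cytosol); pellet in hypotonic buffer + 0.5 M NaCl 15 min (soluble nuclear); RIPA extraction three times 5 min, insoluble pellet kept (chromatin). Fractions run on 10% SDS-PAGE, blotted to PVDF, probed with rabbit anti-RAD51 (1:2000) or anti-PCNA (1:1000), read by ECL.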

HEK293 [7] = assay: Effect on RAD51 levels in chromatin fraction of HEK293-DR-GFP cells at 20 uM after 8 hrs by Western blot analysis; assay type: cell-based; conditions: human, hek293, 8 h; summary of the method: as §4
HEK293 [8] = assay: Effect on RAD51 levels in cytosol of HEK293-DR-GFP cells at 20 uM after 8 hrs by Western blot analysis; assay type: ADME, cell-based; conditions: human; summary of the method: as §4
PC-3 = assay: Cytotoxicity against human PC3 cells assessed as cell survival treated with ionizing radiation followed by compound addition after 7 to 11 days by crystal violet staining based colony counting method; assay type: functional; summary of the method: as §3
U2OS = assay: Cytotoxicity against human U2OS cells assessed as cell survival treated with ionizing radiation followed by compound addition after 7 to 11 days by crystal violet staining based colony counting method; assay type: functional; summary of the method: as §3
Escherichia coli = assay: as §1, with “Escherichia coli RecA” for “Saccharomyces cerevisiae RAD51”; summary of the method: as §2
[9] = molecular target: T1, DNA repair protein RAD51 homolog 1; assay: Inhibition of IR-induced RAD51 accumulation in HEK293-DR-GFP cells subnuclear foci at 20 uM after 8 hrs by fluorescence microscopy; assay type: cell-based
Summary of the method: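 293-DR-GFP cells grown on coverslips for 2 days, X-irradiated at 1.5 Gy/min, fixed after 0, 2, 4 or 8 h outgrowth. Paraformaldehyde fixation and Triton permeabilization. Stained with rabbit anti-RAD51 plus anti-RPA or anti-γH2AX, DAPI counterstain. At least 100 nuclei scored per condition.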

Saccharomyces cerevisiae [10] = assay: as §1, with “RAD52” for “RAD51”; summary of the method: as §2
[11] = molecular target: T1, DNA repair protein RAD51 homolog 1; assay: Inhibition of human N-terminal 6-histidine/Avi-tagged recombinant RAD51 expressed in Escherichia coli BL21(DE3) assessed as D-loop formation using 5'-32P-labeled 90-mer ssDNA as substrate preincubated for 10 mins followed by substrate addition with subsequent incubation with substrate for 5 mins measured after 20 mins in presence of supercoiled pRS306 dsDNA by agarose gel electrophoresis
[12] = molecular target: T1, DNA repair protein RAD51 homolog 1; assay: Inhibition of Escherichia coli BL21(DE3) expressing human N-terminal 6-histidine/Avi-tagged RAD51 binding to 5'-Alexa488-oligo-dT45 ssDNA preincubated for 40 mins followed by substrate addition measured after 40 mins by fluorescence polarization based microplate method
Summary of the method: (§5)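 Human RAD51 preincubated with compound in DMSO at 37 °C for 40 min, then 5'-Alexa488-oligo-dT45 added and incubated another 40 min at 37 °C. Buffer: 20 mM HEPES pH 7.5, 2 mM ATP, 10 mM MgCl2, 0.1 mM TCEP. IC50 from least-squares dose–response fits with standard error.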

[13] = molecular target: T1, DNA repair protein RAD51 homolog 1; assay: Inhibition of Escherichia coli BL21(DE3) expressing human N-terminal 6-histidine/Avi-tagged RAD51 binding to 5'-Alexa488-oligo-dT45 ssDNA at 5 to 100 uM preincubated for 40 mins followed by substrate addition measured after 40 mins by fluorescence polarization based microplate method; conditions: read-out: Imax
Summary of the method: as §5, with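 “TCEP. Final: 0.2 µM RAD51, 2.22 nM ssDNA, 30 mM NaCl, 4% DMSO. Fluorescence polarization read at 485/535 nm.” for “TCEP.”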

[14] = molecular target: T1, DNA repair protein RAD51 homolog 1; assay: Inhibition of RAD51-mediated homologous recombination in human HEK293-DR-GFP cells transfected with pCBASce expressing I-Sce-I after 24 hrs following transfection by 7-aminoactinomycin D staining based flow cytometry
[15] = molecular target: T1, DNA repair protein RAD51 homolog 1; assay: Inhibition of Escherichia coli BL21(DE3) expressing human N-terminal 6-histidine/Avi-tagged RAD51 binding to circular pRS306 virion ssDNA preincubated for 40 mins followed by ssDNA addition measured after 5 mins by agarose gel electrophoresis
[16] = molecular target: T2, DNA repair protein RAD51 homolog 1 (Homo sapiens); conditions: 40 uM

Structure (SMILES): CN(C)c1ccc(-c2nc3cc(O)ccc3n3cccc23)cc1
Imax [3]: 91%

Structure (SMILES): CN(C)c1ccc(-c2nc3cc(F)ccc3n3cccc23)cc1
IC50 [11]: > 100 µM

Structure (SMILES): O=[N+]([O-])c1ccc(-c2nc3cc(O)ccc3n3cccc23)cc1
IC50 [11]: > 100 µM

Structure (SMILES): COc1ccc2c(c1)nc(-c1ccc(O)cc1)c1cccn12
Imax [3]: 13%

Structure (SMILES): COc1ccc2c(c1)nc(-c1ccc([N+](=O)[O-])cc1)c1cccn12
IC50 [11]: > 100 µM

Structure (SMILES): Oc1ccc2c(c1)nc(-c1cccnc1)c1cccn12
Imax [3]: 53%

Structure (SMILES): CN(C)c1ccc(-c2nc3cc(F)c(F)cc3n3cccc23)cc1
IC50 [11]: > 100 µM

Structure (SMILES): COc1ccc2c(c1)NC(c1ccc(N(C)C)cc1)c1cccn1-2 (racemic)
Imax [3]: 17%

Structure (SMILES): COc1ccc2c(c1)nc(-c1ccc(N)cc1)c1cccn12
Imax [3]: 100%

Structure (SMILES): COc1ccc2c(c1)nc(-c1ccc(N(C)C)cc1)c1cccn12
Imax [3]: 67%

Structure (SMILES): C1=C(c2nc3ccccc3n3cccc23)CCCC1
IC50 [11]: > 100 µM

Structure (SMILES): COc1ccc2c(c1)nc(-c1cccnc1)c1cccn12
Imax [3]: 74%
IC50 [12]: > 100 µM

Structure (SMILES): COc1ccc2c(c1)NC(c1ccc(N(C)C)cc1)c1cccn1-2 (stereo in doubt; 1) [listing 1 of 2 here]
Emax [13]: 33%
IC50 [11]: 21.3 µM
IC50 [14]: 13.1 µM

Structure (SMILES): O=C1C(Cl)=C(N2CCOCC2)C(=O)N1c1ccc(Cl)c(Cl)c1
Activity [15]: Dose-dependent effect
Activity [4]: Active

Structure (SMILES): COc1ccc2c(c1)NC(c1ccc(N(C)C)cc1)c1cccn1-2 (stereo in doubt; 1) [listing 2 of 2 here]
Imax [3]: 74%
inhibition [16]: 83%

Continued, in another order:

inhibition (Saccharomyces cerevisiae [1]): inactive
Activity [2]: Not Active
Imax [3]: 91%
Activity [4]: Not Active
inhibition (Escherichia coli): inactive
inhibition (INH) [9]: Not Active
inhibition (Saccharomyces cerevisiae [10]): inactive
Structure (SMILES): CCNc1ccc(-c2nc3ccccc3n3cccc23)cc1
Activity (MCF7): Active
Activity (HEK293 [5]): inactive
Activity (HEK293 [6]): Non-toxic
Activity (HEK293 [7]): Non-toxic
Activity (HEK293 [8]): Non-toxic
Activity (PC-3): Active
Activity (U2OS): Active

IC50 [11]: > 100 µM
Structure (SMILES): c1ccc2c(-c3nc4ccccc4n4cccc34)cccc2c1

IC50 [11]: > 100 µM
Structure (SMILES): FC(F)(F)Oc1ccc(-c2nc3ccccc3n3cccc23)cc1

IC50 [12]: > 100 µM
Structure (SMILES): c1ccc2c(c1)nc(-c1ccncc1)c1cccn12

IC50 [12]: > 100 µM
IC50 [11]: > 100 µM
Structure (SMILES): O=[N+]([O-])c1ccc(-c2nc3ccccc3n3cccc23)cc1

IC50 [11]: > 100 µM
Structure (SMILES): c1ccc2c(c1)nc(-c1ccc(N3CCCC3)cc1)c1cccn12

Imax [3]: 68%
IC50 [12]: > 100 µM
Structure (SMILES): c1ccc2c(c1)nc(-c1ccc(N3CCOCC3)cc1)c1cccn12

IC50 [12]: > 100 µM
IC50 [11]: > 100 µM
Structure (SMILES): O=[N+]([O-])c1cccc(-c2nc3ccccc3n3cccc23)c1

IC50 [12]: > 100 µM
Structure (SMILES): Nc1cccc(-c2nc3ccccc3n3cccc23)c1

IC50 [12]: > 100 µM
IC50 [11]: > 100 µM
Structure (SMILES): Oc1ccc(-c2nc3ccccc3n3cccc23)cc1
